Shown is part of a subset that was picked to be rich in hits.
Diaphorase inh = inhibits diaphorase or chemically oxidizes, flagging diaphorase assay artifacts | diaphorase resazurin-to-resorufin fluorescence, NADH, 16 min; bacterial (C. kluyveri) enzyme, not human | inhibition, % at 20 µM | actives 0.69% (n = 190,000);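 active = primary screen inhibition at 20 µM above a set limit, cut at about 50% in these data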
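System: Bacterial diaphorase enzyme (C. kluyveri) | Incubation: 16-min room-temperature incubation before reading | Benchmarks: No-NADH positive control and DMSO neutral control | Measured by: Resorufin fluorescence 544/590 nm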
PfGluPho inh = PfG6PD (Plasmodium falciparum) enzyme inhibition; PfGluPho enzyme, NADPH resazurin-diaphorase fluorescence; inhibition, % at 20 µM; actives 0.78% (n = 350,000); AID 504690;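 active = inhibition reaching at least a set limit at 20 µM in the primary screen, cut at about 59% in these data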
Diaphorase act = activates diaphorase or chemically reduces, flagging diaphorase assay artifacts; actives 0.005% (n = 190,000); AID 1229; activation factor at 20 µM; Diaphorase/resazurin coupled assay, resorufin fluorescence, 16 min; stronger effect = higher value; 1 = vehicle wells, 0 = NADH-free wells;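 active = diaphorase activity raised at least twofold by the compound at 20 µM; inactive = activation factor below 2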
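Material: purified diaphorase enzyme from Clostridium kluyveri; Also added: 0.114 mM NADH and 0.1 mM resazurin, final amounts; Doses: single compound dose of 20 µM, 1% DMSO final; Times: 16 min enzyme reaction, ambient temperature; Detection: resorufin fluorescence, excitation 544 nm, emission 590 nm; Measure: increased resorufin signal from activators or reducing compounds.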
Lmaj promast = Leishmania major promastigote growth inhibition; Leishmania major promastigotes, resazurin fluorescence viability; inhibition, % at 10 µM; actives 9% (n = 200,000); AID 1063;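 also: promastigotes grown with compound for 44 hours at 28 °C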
G6PDH CS = counter-screen for G6PDH assay hits: L. mesenteroides G6PDH inhibition; Purified L. mesenteroides G6PDH, diaphorase/resazurin coupled fluorescence, 45 min; inhibition, % at 5 µM; actives 0.12% (n = 200,000); AID 1020
DTT redox prof = compounds producing H2O2 with reducing agent – biochemical, NIH compound library profiling, artefact control for MLSCN library redox annotation, primary screen | DTT-dependent redox cycling H2O2, phenol red/HRP absorbance; 100% = 100 µM peroxide control, 0% = buffer | activation, % at 10 µM | actives 0.03% (n = 200,000) | AID 878;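 active = activation of at least 50% relative to the plate's high and low controls in the primary single-dose screen; inactive = activation below 50%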;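 also: compound incubated with DTT at 0.8 mM final as the reducing agent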
Numbers stand for hits; – = inactive; · = not tested or not shown. Rule as the data show it, unless noted: active = inhibition above about 50%; inactive = the rest.

SMILES | Diaphorase inh | PfGluPho inh | Diaphorase act | Lmaj promast | G6PDH CS | DTT redox prof
CCOC(=O)c1c(NC(=O)c2ccco2)sc2c1CCCC2 | – | – | – | – | – | –
O=C(c1ccco1)N1CCN(c2ncnc3scc(-c4ccc(F)cc4)c23)CC1 | – | – | – | 78 | – | –
COc1ccccc1NC(=O)Cn1c(=O)n(CCc2c[nH]c3ccccc23)c(=O)c2cccnc21 | – | – | – | 65 | – | –
CCCCn1c(SCC(=O)N2c3ccccc3Sc3ccccc32)nc2c1c(=O)n(C)c(=O)n2C | – | – | – | 78 | – | –
N#CC1(NC(=O)COC(=O)/C=C/c2ccc3ccccc3n2)CCCCC1 | · | – | · | · | · | ·
CN(C)C(=S)NC1CCS(=O)(=O)C1 (stereo not given) | – | – | – | – | – | –
COc1ccc(NC(=S)N2CCN(CCN3C(=O)c4cccc5cccc(c45)C3=O)CC2)cc1 | – | – | – | – | – | –
CC(C)N1CCC2(CC1)N=C(c1ccc3c(c1)OCO3)CC(c1cc(Cl)ccc1O)N2 (stereo not given) | – | – | – | 100.5 | – | –
CCCCNC(=S)N/N=C/c1cccc(OCC)c1O | · | – | · | · | · | ·
CN(C)c1ccc(NC(=O)CN2CCC(O)(c3ccccc3)CC2)cc1 | – | – | – | – | – | –
Cc1[nH][nH]c(=O)c1C(c1ccc(-c2ccc(Cl)c(Cl)c2)o1)c1c(C)[nH][nH]c1=O | – | – | – | 100.2 | – | –
CC(C)(C)c1cc(C(=O)N/N=C/c2ccccc2O)n(-c2ccccc2)n1 | – | – | – | 99 | – | –
Cc1ccc(OC(=O)CCc2c(C)nc3ncnn3c2C)cc1 | – | – | – | – | – | –
O=C(Nc1ccc(N2CCN(C(=O)c3ccccc3)CC2)c(Cl)c1)c1ccco1 | – | – | – | – | – | –
CCN1C(=O)C(NC(C)=O)c2cc(OC)ccc21 (stereo not given) | – | – | – | – | – | –
O=C(CSc1ncnc2scc(-c3ccccc3)c12)N1CCN(c2ccccc2F)CC1 | – | – | – | 55 | – | –
CC(=O)c1nn(-c2ccc(C(F)(F)F)cc2)c(=O)[nH]c1=O | · | – | · | · | · | ·
O=C(COC(=O)C1=COCCO1)NCc1ccc(F)cc1 | · | – | · | · | · | ·
COc1cc(NC(=O)CN(c2ccc(C)cc2)S(=O)(=O)c2c(C)noc2C)cc(OC)c1 | · | – | · | · | · | ·
CC(C)C(C)(C#N)NC(=O)CSc1nnc(-c2ccccc2)o1 (stereo not given) | – | – | – | – | – | –
Cc1c(C(=O)NCCSCc2ccccc2Cl)cccc1[N+](=O)[O-] | – | – | – | – | – | –
CC(C)CCN1C(=O)c2ccc(C(=O)NCc3ccccn3)cc2C1=O | · | – | · | · | · | ·
CN1CCC(N(C)C(=O)CCc2nc3ccccc3n2-c2ccccc2)CC1 | 74 | – | – | – | – | –
CCCCc1cc(=O)oc2cc(O)cc(O)c12 | – | – | – | – | – | –
CC(NC(=S)NC1CCC(C(C)(C)C)CC1)c1ccccc1 (stereo not given) | · | – | · | · | · | ·
SMILES | Diaphorase inh | PfGluPho inh | Diaphorase act | Lmaj promast | G6PDH CS | DTT redox prof
Cc1ccccc1OCC(=O)Nc1ccccc1N1CCC(C)CC1 | – | – | – | – | – | –
CC(C(=O)Nc1cccc([N+](=O)[O-])c1)N1CCN(C/C=C/c2ccccc2)CC1 (stereo not given) | – | – | – | 81.5 | – | –
O=C1c2ccccc2NC(c2ccc(O)cc2)N1c1ccccc1 (stereo not given) | · | – | · | · | · | ·
O=C(c1ccccc1)c1c[nH]c(C(=O)C(Cl)(Cl)Cl)c1 | – | – | – | 87 | – | –
Cc1ccc(OCC(O)Cn2c(=N)n(CCN3CCCCC3)c3ccccc32)cc1 (stereo not given) | – | – | – | 100 | – | –
CC(C)(C)c1ccc(OCC(=O)NNC(=O)Cc2cccs2)cc1 | – | – | – | – | – | –
Cc1csc(SC(C)C(=O)Nc2ccc(Cl)cn2)n1 (stereo not given) | – | – | – | – | – | –
O=C(COC(=O)/C=C/c1ccco1)Nc1cc(S(=O)(=O)N2CCOCC2)ccc1Cl | · | – | · | · | · | ·
NS(=O)(=O)c1ccc(CCNC(=O)c2cc3ccccc3oc2=O)cc1 | · | – | · | · | · | ·
CC(C)(C)n1nnnc1C(c1cccnc1)N(Cc1ccccc1)Cc1cccs1 (stereo not given) | – | – | – | 95.7 | – | –
N#CC1=C2SCC(O)(c3ccccc3)N2C(=O)CC1c1ccccc1 (stereo not given) | – | – | – | 92 | – | –
CC1CN(CC(O)COC2CCC(C(C)(C)C)CC2)CC(C)O1 (stereo not given) | – | – | – | 89.8 | – | –
O=c1oc2ccccc2cc1-c1nc2ccccc2o1 | – | – | – | – | – | –
O=S1(=O)CC=C(CSC(=S)NC2CCS(=O)(=O)C2)C1 (stereo not given) | – | – | – | 76 | – | –
Cc1ccc(NCc2ccc(O)c3ncccc23)cc1C | 78 | – | – | – | – | –
O=C1[C@@H]2Cc3c([nH]c4ccccc34)[C@@H](c3ccccc3)N2C(=O)[C@@H]2Cc3c([nH]c4ccccc34)[C@@H](c3ccccc3)N12 | – | · | – | 76 | – | –
O=c1c2c(-c3ccccc3)csc2ncn1/N=C/c1c2ccccc2cc2ccccc12 | – | – | – | 100 | – | –
O=C(c1ccc(Cl)cc1)C(CN1CCCC1)c1ccccc1 (stereo not given) | · | – | · | · | · | ·
O=C(/C(=C/O)N=Nc1ccccc1)c1cccs1 | – | – | – | 83 | – | –
CCSc1ccccc1C(=O)Nc1ccc(S(=O)(=O)NC(C)=O)cc1 | – | – | – | – | – | –
FC(F)(F)c1cnc(/C=C/Nc2ccccc2Cl)c(Cl)c1 | – | – | – | – | – | –
CC1=NN(c2nc(-c3ccc(C)cc3)cs2)C(=O)C1N=Nc1cccc(C)c1 (stereo not given) | – | – | – | 86 | – | –
COc1ccc(NC(=O)C2CC2)cc1S(=O)(=O)N1CCOCC1 | · | – | · | · | · | ·
COc1ccc(C)cc1S(=O)(=O)NNc1nc(C)cc(C)n1 | · | – | · | · | · | ·
O=c1c2ccccc2c(-c2cccc(C(F)(F)F)c2)nn1-c1ccccc1 | · | – | · | · | · | ·
SMILES | Diaphorase inh | PfGluPho inh | Diaphorase act | Lmaj promast | G6PDH CS | DTT redox prof
CCN1CCN(CCCOc2ccc(-c3ccccc3)cc2)CC1 | – | – | – | 98.5 | – | –
COc1ccc(C(C[N+](=O)[O-])c2c(-c3ccccc3)cc3ccccn23)c(OC)c1 (stereo not given) | – | – | – | 100 | – | –
Cc1cc(CN(C)C(=O)c2ccc3nc(Cc4ccccc4F)oc3c2)on1 | · | – | · | · | · | ·
Nc1ccc(S(=O)(=O)c2ccc(Cl)cc2)cc1 | – | – | – | – | – | –
CC1=CC(C)(C)NC(=S)N1CCO | · | – | · | · | · | ·
O=C(NNC(=S)Nc1ccccc1)C1CC1 | – | – | – | – | – | –
CCOC(=O)C1CCN(Cc2ccc(C(=O)OC)cc2)CC1 | – | – | – | 95 | – | –
CC1CCc2c(C(=O)NCCCN3CCOCC3)csc2C1 (stereo not given) | – | – | – | 92.8 | – | –
O=C(NCCCN1CCOCC1)c1ccc2c(c1)N(Cc1ccccc1)CCS2 | · | – | · | · | · | ·
Cc1nn(-c2ccccc2)c(C)c1/C=N/NC(=O)c1cc(-c2ccccc2)n[nH]1 | – | – | – | 88 | – | –

High-throughput results deposited in PubChem BioAssay by several laboratories.
